Only some compounds are listed: those with a hit (about 2.6% of all), similar ones and a draw of the others.
PHOSPHO1 block – PubChem AID 1565. Phosphoethanolamine/phosphocholine phosphatase (Homo sapiens), Q8TCT1. recombinant PHOSPHO1, absorbance phosphatase assay. inhibition, % at 13.3 µM. 290,000 tested, 1.1% active; in the data active means inhibition above about 60%
ARFGAP1 inhibitor – inhibitors of rat ARFGAP1 GAP activity, primary screen, biochemical, fluorescence polarization, GDP tracer; ADP-ribosylation factor GTPase-activating protein 1 (Rattus norvegicus), Q62848; inhibition, % at 16.5 µM; Arfgap1-stimulated ARF1 GTP hydrolysis, GDP FP detection; 360,000 tested, 0.26% active; AID 651572, 2012;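 active means inhibition above a per-plate limit, mean inhibition of low control wells plus 3 SD, cut at about 25% in these data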;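 further: 0% = DMSO wells with enzyme and 100% = wells lacking Arfgap1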
Target sequence (Q62848 1-136 limits assumed): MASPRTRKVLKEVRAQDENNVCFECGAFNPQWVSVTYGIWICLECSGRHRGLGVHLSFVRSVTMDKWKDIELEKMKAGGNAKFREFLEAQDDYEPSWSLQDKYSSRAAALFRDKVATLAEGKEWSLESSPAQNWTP
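Assay system: Rat Arfgap1 GAP domain (His6, aa 1-136), purified enzyme | Buffer or medium: HEPES 25 mM pH 7.5, NaCl 150 mM, MgCl2, DTT | Schedule: GTP hydrolysis reaction 2 h at 25 °C | Signal: FP of antibody-bound GDP Alexa 633 tracer, ex 620/em 688 nm | Measure: Percent inhibition of Arfgap1-stimulated GTP hydrolysis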
VIM-2 inhibitor – VIM-2 metallo-beta-lactamase inhibitors, primary screen, biochemical, epi-absorbance readout, Pseudomonas aeruginosa enzyme | purified VIM-2, nitrocefin hydrolysis, epi-absorbance fluorescence | inhibition, % at 5.6 µM | 290,000 tested, 0.89% active | AID 1527, 2009;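 active means inhibition above the mean of all tested compounds plus 3 SD, cutoff set per screening run, cut at about 7.5% in these data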;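 further: red hydrolysis product quenches plate fluorescence so inhibitors raise well fluorescence; 0% = enzyme with DMSO and 100% = DMSO without enzyme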
ASAP1 GAP inh – inhibitors of human ASAP1 ArfGAP activity, primary screen, biochemical, fluorescence polarization. ASAP1-stimulated ARF1 GTP hydrolysis, GDP FP detection. inhibition, % at 16.5 µM. 360,000 tested, 0.19% active. AID 624377, 2012; in the data active means inhibition above about 25%;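 further: 0% = vehicle with enzyme and substrate and 100% = no enzyme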
Target sequence (Q9ULH1 325-724 limits assumed): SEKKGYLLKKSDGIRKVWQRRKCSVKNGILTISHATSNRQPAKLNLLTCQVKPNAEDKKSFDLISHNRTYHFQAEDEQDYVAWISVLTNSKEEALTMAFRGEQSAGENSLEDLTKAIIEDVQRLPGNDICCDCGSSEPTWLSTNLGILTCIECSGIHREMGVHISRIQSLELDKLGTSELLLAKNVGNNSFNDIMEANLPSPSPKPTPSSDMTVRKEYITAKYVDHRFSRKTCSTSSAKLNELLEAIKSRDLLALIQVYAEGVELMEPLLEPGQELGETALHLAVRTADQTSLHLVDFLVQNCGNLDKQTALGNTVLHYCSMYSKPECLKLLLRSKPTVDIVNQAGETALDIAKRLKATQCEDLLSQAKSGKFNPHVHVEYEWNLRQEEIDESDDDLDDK
IMP-1 inhibitor – IMP-1 metallo-beta-lactamase inhibitors, primary screen, biochemical, epi-absorbance readout, Pseudomonas aeruginosa enzyme | metallo-beta-lactamase IMP-1 (Pseudomonas aeruginosa) | purified IMP-1, nitrocefin hydrolysis, epi-absorbance fluorescence | inhibition, % at 5.6 µM | 290,000 tested, 0.45% active | AID 1556, 2009;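 active means inhibition above the mean plus 3 SD of all compounds in the same screening run, cut at about 4.5% in these data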;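 further: 0% = IMP-1 with DMSO and 100% = DMSO wells lacking enzyme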
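system = purified recombinant IMP-1 beta-lactamase | amount = 0.2 nM IMP-1, as dispensed | medium = HEPES buffer pH 7.1 with ZnSO4 and Brij 35 | times = 25 °C, 15 min preincubation, 25 min reaction | detection = plate fluorescence quenching by hydrolysis product, ex 480/em 530 nm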
Calb FLC – C. albicans growth inhibition with fluconazole, primary screen, CaCi-2 strain, Alamar Blue fluorescence; C. albicans CaCi-2 (fluconazole-resistant clinical isolate) + fluconazole, 48 h; growth inhibition, % (test concentration not listed); 300,000 tested, 0.57% active; AID 1979, 2009;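 active means growth inhibition above about 58% in most replicates, limit read from the data, passing the limit was not always enough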;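 further: all wells also contain fluconazole at 8 µg/ml as a sub-toxic cotreatment; 0% = median of DMSO wells and 100% = median of geldanamycin control wells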
Starred values were filed as active, the others as inactive; · = no result shown.

SMILES	PHOSPHO1 block	ARFGAP1 inhibitor	VIM-2 inhibitor	ASAP1 GAP inh	IMP-1 inhibitor	Calb FLC
CC1CSc2nc3sc4c(c3c(=O)n21)CCCC4 (stereo unspecified)	67.1*	-4.6	-3.8	-10.8	-2.6	0.9
OCCNc1nc(Nc2ccc(Br)cc2)nc2ccccc12	-25.8	2.2	1.3	25.7*	-1.6	24.7
O=S(=O)(c1ccccc1)c1nc(Nc2ccccc2N2CCOCC2)sc1Cl	79.2*	0.8	-2.2	5.2	-2.7	0.6
C=C1[C@H](C)CN(S(=O)C(C)(C)C)[C@H]1CCO (stereo partly specified)	·	9.0	·	11.7	·	·
COc1ccc(C=C2c3ccccc3C(=O)c3ccccc32)c(OC)c1	23.9	-3.4	-0.2	-0.6	-3.9	6.7
Cn1c(COc2ccc3ccccc3c2)nnc1SCC(=O)O	61.8*	-8.4	-2.5	1.4	-3.8	-2.1
Cc1ccc(S(=O)(=O)N2C(=S)SCC2(C)C)cc1	-6.8	·	-1.3	·	5.4*	5.3
O=C(NCc1ccc(Cl)c(Cl)c1)c1cc(C2CCCCN2C(=O)c2ccccn2)on1 (stereo unspecified)	·	7.8	·	-17.2	·	·
CN(C)C1(CN=Cc2cc(Cl)cc([N+](=O)[O-])c2O)CCCCC1	27.9	-0.4	-3.9	-1.0	5.7*	0.3
O=C1NC(=O)C2(CCOc3ccc(F)cc32)N1 (stereo unspecified)	·	0.1	·	0.4	·	·
CCCCNC(=O)C1(C)CCC(=O)N1c1cc(C(C)(C)C)nn1C (stereo unspecified)	·	2.6	·	4.2	·	·
COc1ccc(C(=O)NC(=S)NNC(=O)Cc2cccs2)cc1	100.3*	7.7	-3.8	0.2	-3.1	9.8
O=C(Nc1nnc(-c2ccco2)s1)C1CCCCC1	75.4*	-1.1	-5.2	10.3	-1.9	-7.7
C=C1[C@@H](C)CN[C@@H]1CCO	·	5.0	·	-9.0	·	·
COc1cc2c(c(OC)c1OC)[C@@]1(c3ccccc3)CCCC[C@H]1[C@@H]2NC(=O)C(F)(F)F	·	-4.4	·	4.5	·	·
O=C(c1ccc(Cl)cc1)C1C2C(=O)N(c3ccccc3)C(=O)C2C2CCCN21 (stereo unspecified)	83.6*	3.9	-3.9	-7.9	-5.2	6.3
Oc1c(CN2CCc3ccccc3C2)cc(Cl)c2cccnc12	30.5	·	3.6	·	-3.9	83.3*
COc1ccc2c(c1)[C@@]1(OCCC=C[C@H]1C)C(=O)N2CC1CC1	·	11.4	·	-11.4	·	·
COc1ccc(S(=O)(=O)N2C[C@@H](O)COC[C@@H]3O[C@H](CC(=O)NCCCN4CCOCC4)CC[C@H]32)cc1	·	-3.0	·	10.2	·	·
COc1ccc(N2C(=O)[C@@H]3[C@H](C2=O)[C@H]2C=CC=NN2[C@@H]3C(=O)Nc2ccc(Cl)cc2)cc1	-94.5	0.1	-3.3	-9.7	-3.1	6.8
COC(=O)[C@]12C[C@H](CC(=O)N3CCN(C(=O)c4ccco4)CC3)C(=O)N(Cc3ccccc3)C1=C[C@H](C(C)C)O[C@@H]2C1CC1	·	-0.4	·	1.6	·	·
COc1cccc(-c2ccc3c(c2)O[C@@H](CN(C)Cc2cncnc2)[C@@H](C)CN([C@H](C)CO)S3(=O)=O)c1	·	0.8	·	7.2	·	·
CCC(C(=O)NC1CC1)n1nc(C)c2c(C)n(-c3ccc(C)cc3)nc2c1=O (stereo unspecified)	27.3	-9.0	-0.8	-12.7	-2.7	8.1
CC(C)(C)c1cn(-c2ccc(F)cc2)c(=S)[nH]1	68.8*	-7.1	-4.3	10.7	-4.4	4.6
COc1ccc(-c2cc(C(F)(F)F)nc(-n3cncn3)n2)cc1	-15.7	6.1	11.3*	8.0	-2.4	10.6
COC(=O)[C@]12C[C@H](CC(=O)N3CCC(c4ccccc4)CC3)C(=O)N(Cc3ccc4c(c3)OCO4)C1=C[C@H](COCc1ccccc1)O[C@@H]2C	·	3.2	·	1.4	·	·
CCOC(=O)c1c(NC(=O)CN2C(=O)CN(C)C2=O)sc(C)c1C	-26.9	6.0	3.0	1.8	10.6*	1.9
COc1ccc(C)cc1NC(=S)NNC(=O)c1c(Br)cnn1C	-140.2	-10.2	-3.7	-5.2	-4.0	72.4*

Assay outcomes (PubChem)
